Laboratory results: ChEMBL document CHEMBL1140904, “Synthesis and analysis of novel glycerolipids for the treatment of metabolic syndrome” (J Med Chem, 2009)

Key:
Rattus norvegicus [1] = assay: Effect on fatty acid composition in Wistar rat assessed as change in liver MUFA level at 250 uM, po after 6 days; assay type: functional
Method in brief: (§1)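 Male Wistar rats were gavaged once daily for 6 days with compound in 0.5% CMC at 85 or 250 µmol TTA-equivalent per animal. Controls received palmitic acid. Liver was homogenized in 0.25 M sucrose/10 mM HEPES pH 7.4/1 mM EDTA at 0-4 °C. Lipids were extracted with chloroform:methanol 2:1 and spiked with 21:0 internal standard. Fatty acids were BF3-methanol transesterified and quantified as wt%. Values are mean ± SD, n=5.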

Rattus norvegicus [2] = assay: Effect on fatty acid composition in Wistar rat assessed as change in plasma saturated fatty acid level at 250 uM, po after 6 days; assay type: functional
Rattus norvegicus [3] = assay: Effect on fatty acid composition in Wistar rat assessed as change in plasma PUFA level at 250 uM, po after 6 days; assay type: functional
Rattus norvegicus [4] = assay: Effect on fatty acid composition in Wistar rat assessed as change in plasma 18;2, n-6 level at 250 uM, po after 6 days; assay type: functional
Rattus norvegicus [5] = assay: Effect on fatty acid composition in Wistar rat assessed as change in liver LCPUFA, n-6 level at 85 uM, po after 6 days; assay type: functional; method in brief: as §1
Rattus norvegicus [6] = assay: Effect on fatty acid composition in Wistar rat assessed as change in plasma MUFA level at 250 uM, po after 6 days; assay type: functional
Rattus norvegicus [7] = assay: Effect on fatty acid composition in Wistar rat assessed as change in liver 18;2, n-6 level at 85 uM, po after 6 days; assay type: functional; method in brief: as §1
Liver [8] = assay: Drug level in Wistar rat liver at 250 uM, po after 6 days; assay type: ADME, organism-based; details: in vivo, 144 h; method in brief: as §1
Rattus norvegicus [9] = assay: Effect on fatty acid composition in Wistar rat assessed as change in liver LCn-6/18:2 level at 250 uM, po after 6 days; assay type: functional; method in brief: as §1
Rattus norvegicus [10] = assay: Decrease in plasma cholesterol level in po dosed Wistar rat after 6 days; assay type: functional, organism-based
Method in brief: (§2)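 Male Wistar rats (170-210 g), housed in pairs with chow and water, were gavaged once daily for 6 days with test lipid in 0.5% (w/v) carboxymethylcellulose at 85 or 250 µmol TTA-equivalent per animal. Controls received palmitic acid in CMC. Plasma triacylglycerol and cholesterol were measured with an enzymatic kit, and liver levels were also determined. Values are mean ± SD, n=5 rats.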

Rattus norvegicus [11] = assay: Effect on fatty acid composition in Wistar rat assessed as change in liver 18;2, n-6 level at 250 uM, po after 6 days; assay type: functional; method in brief: as §1
Rattus norvegicus [12] = assay: Effect on fatty acid composition in Wistar rat assessed as change in liver PUFA level at 250 uM, po after 6 days; assay type: functional; method in brief: as §1
Rattus norvegicus [13] = assay: Effect on fatty acid composition in Wistar rat assessed as change in plasma 18;2, n-6 level at 85 uM, po after 6 days; assay type: functional
Rattus norvegicus [14] = assay: Effect on fatty acid composition in Wistar rat assessed as change in plasma LCPUFA, n-6 level at 250 uM, po after 6 days; assay type: functional
Rattus norvegicus [15] = assay: Effect on fatty acid composition in Wistar rat assessed as change in plasma PUFA level at 85 uM, po after 6 days; assay type: functional
Rattus norvegicus [16] = assay: Effect on fatty acid composition in Wistar rat assessed as change in liver LCn-6/18:2 level at 85 uM, po after 6 days; assay type: functional; method in brief: as §1
Rattus norvegicus [17] = assay: Effect on fatty acid composition in Wistar rat assessed as change in plasma saturated fatty acid level at 85 uM, po after 6 days; assay type: functional
Rattus norvegicus [18] = assay: Increase in [1-14C]palmitoyl-CoA oxidation in po dosed Wistar rat liver homogenate after 6 days; assay type: functional, organism-based
Method in brief: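 Rats were dosed by gastric intubation for 6 days with 85 or 250 µmol TTA-equivalent in 0.5% CMC, with palmitic acid controls. Liver was homogenized in 0.25 M sucrose, 10 mM HEPES pH 7.4, 1 mM EDTA at 0-4 °C. Palmitoyl-CoA oxidation was read as acid-soluble products from [1-14C]-palmitoyl-CoA in the postnuclear fraction. Mean ± SD, n=5.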

Liver [19] = assay: Drug level in Wistar rat liver at 85 uM, po after 6 days; assay type: ADME, organism-based; details: in vivo, 144 h; method in brief: as §1
Rattus norvegicus [20] = assay: Effect on fatty acid composition in Wistar rat assessed as change in plasma LCn-6/18:2 level at 250 uM, po after 6 days; assay type: functional
Rattus norvegicus [21] = assay: Effect on fatty acid composition in Wistar rat assessed as change in liver saturated fatty acid level at 85 uM, po after 6 days; assay type: functional; method in brief: as §1
Rattus norvegicus [22] = assay: Effect on fatty acid composition in Wistar rat assessed as change in liver PUFA level at 85 uM, po after 6 days; assay type: functional; method in brief: as §1
Rattus norvegicus [23] = assay: Induction of PPAR-alpha-regulated HMG-CoA synthase activity in po dosed Wistar rat after 6 days; assay type: functional, organism-based
Method in brief: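 Wistar rats were gavaged daily for 6 days at 85 or 250 µmol TTA-equivalent in 0.5% CMC, with palmitic acid controls. HMG-CoA synthase activity was assayed in the liver postnuclear fraction by the Clinkenbeard method. Mean ± SD, 5 rats/group.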

Rattus norvegicus [24] = assay: Decrease in plasma triacylglycerol level in po dosed Wistar rat after 6 days; assay type: functional, organism-based; method in brief: as §2
Rattus norvegicus [25] = assay: Effect on fatty acid composition in Wistar rat assessed as change in plasma MUFA level at 85 uM, po after 6 days; assay type: functional
Rattus norvegicus [26] = assay: Induction of PPAR-alpha-regulated fatty acyl-CoA oxidase activity in po dosed Wistar rat after 6 days; assay type: functional, organism-based
Method in brief: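 Rats were dosed by gastric intubation for 6 days at 85 or 250 µmol TTA-equivalent in 0.5% CMC, with palmitic acid controls. Fatty acyl-CoA oxidase was measured in the liver postnuclear fraction by a coupled assay, following H2O2 production as the rise in dichlorofluorescein absorbance with palmitoyl-CoA. Mean ± SD, n=5.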

Rattus norvegicus [27] = assay: Effect on fatty acid composition in Wistar rat assessed as change in liver LCPUFA, n-6 level at 250 uM, po after 6 days; assay type: functional; method in brief: as §1
Rattus norvegicus [28] = assay: Effect on fatty acid composition in Wistar rat assessed as change in liver saturated fatty acid level at 250 uM, po after 6 days; assay type: functional; method in brief: as §1
Rattus norvegicus [29] = assay: Plasma concentration in Wistar rat at 250 uM, po after 6 days; assay type: ADME, organism-based; details: in vivo, 144 h
Rattus norvegicus [30] = assay: Effect on fatty acid composition in Wistar rat assessed as change in plasma LCn-6/18:2 level at 85 uM, po after 6 days; assay type: functional
Rattus norvegicus [31] = assay: Effect on fatty acid composition in Wistar rat assessed as change in liver MUFA level at 85 uM, po after 6 days; assay type: functional; method in brief: as §1
Rattus norvegicus [32] = assay: Induction of PPAR-alpha-regulated CPT2 activity in po dosed Wistar rat after 6 days; assay type: functional, organism-based
Method in brief: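 Wistar rats were dosed orally for 6 days (85 or 250 µmol TTA-equivalent in 0.5% CMC; palmitic acid controls). CPT-II activity was measured in the liver mitochondrial fraction, prepared from sucrose/HEPES pH 7.4/EDTA homogenate at 0-4 °C. Means ± SD from 5 rats per group.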

Rattus norvegicus [33] = assay: Effect on fatty acid composition in Wistar rat assessed as change in plasma LCPUFA, n-6 level at 85 uM, po after 6 days; assay type: functional
Rattus norvegicus [34] = assay: Plasma concentration in Wistar rat at 85 uM, po after 6 days; assay type: ADME, organism-based; details: in vivo, 144 h

## CCCCCCCCCCCCCCSCC(=O)O [TETRADECYLTHIOACETIC ACID]
Rattus norvegicus [1]
  Activity: 16.86%
Rattus norvegicus [2]
  Activity: 35%
Rattus norvegicus [3]
  Activity: 2.24%
Rattus norvegicus [4]
  Activity: 19.68%
Rattus norvegicus [5]
  Activity: 25.7%
Rattus norvegicus [6]
  Activity: 21.32%
Rattus norvegicus [7]
  Activity: 11.15%
Liver [8]
  Drug uptake: 2.03%
Rattus norvegicus [9]
  Activity: 2.56 dimensionless ratio
Rattus norvegicus [10]
  Activity: Dose-dependent effect
Rattus norvegicus [11]
  Activity: 11.02%
Rattus norvegicus [12]
  Activity: 4.94%
Rattus norvegicus [13]
  Activity: 18.46%
Rattus norvegicus [14]
  Activity: 20.82%
Rattus norvegicus [15]
  Activity: 2.47%
Rattus norvegicus [16]
  Activity: 2.34%
Rattus norvegicus [17]
  Activity: 36.02%
Rattus norvegicus [18]
  Activity: Dose-dependent effect
Liver [19]
  Drug uptake: 0.36%
Rattus norvegicus [20]
  Activity: 1.06%
Rattus norvegicus [21]
  Activity: 39.67%
Rattus norvegicus [22]
  Activity: 5.44%
Rattus norvegicus [23]
  Activity: Dose-dependent effect
Rattus norvegicus [24]
  Activity: Dose-dependent effect
Rattus norvegicus [25]
  Activity: 23.49%
Rattus norvegicus [26]
  Activity: Dose-dependent effect
Rattus norvegicus [27]
  Activity: 27.66%
Rattus norvegicus [28]
  Activity: 38.71%
Rattus norvegicus [29]
  Drug uptake: 1.6%
Rattus norvegicus [30]
  Activity: 1.03%
Rattus norvegicus [31]
  Activity: 17.35%
Rattus norvegicus [32]
  Activity: Dose-dependent effect
Rattus norvegicus [33]
  Activity: 18.75%
Rattus norvegicus [34]
  Drug uptake: 0.32%
